{"source": "ChEMBL document CHEMBL5247671", "about": "“Design and Synthesis of Pyrazole-Based Macrocyclic Kinase Inhibitors Targeting BMPR2” (ACS Med Chem Lett, 2023)", "key": {"[1]": {"target": "MAP/microtubule affinity-regulating kinase 3 (Homo sapiens) (UniProt P27448)", "sequence (P27448 whole entry, looked up)": "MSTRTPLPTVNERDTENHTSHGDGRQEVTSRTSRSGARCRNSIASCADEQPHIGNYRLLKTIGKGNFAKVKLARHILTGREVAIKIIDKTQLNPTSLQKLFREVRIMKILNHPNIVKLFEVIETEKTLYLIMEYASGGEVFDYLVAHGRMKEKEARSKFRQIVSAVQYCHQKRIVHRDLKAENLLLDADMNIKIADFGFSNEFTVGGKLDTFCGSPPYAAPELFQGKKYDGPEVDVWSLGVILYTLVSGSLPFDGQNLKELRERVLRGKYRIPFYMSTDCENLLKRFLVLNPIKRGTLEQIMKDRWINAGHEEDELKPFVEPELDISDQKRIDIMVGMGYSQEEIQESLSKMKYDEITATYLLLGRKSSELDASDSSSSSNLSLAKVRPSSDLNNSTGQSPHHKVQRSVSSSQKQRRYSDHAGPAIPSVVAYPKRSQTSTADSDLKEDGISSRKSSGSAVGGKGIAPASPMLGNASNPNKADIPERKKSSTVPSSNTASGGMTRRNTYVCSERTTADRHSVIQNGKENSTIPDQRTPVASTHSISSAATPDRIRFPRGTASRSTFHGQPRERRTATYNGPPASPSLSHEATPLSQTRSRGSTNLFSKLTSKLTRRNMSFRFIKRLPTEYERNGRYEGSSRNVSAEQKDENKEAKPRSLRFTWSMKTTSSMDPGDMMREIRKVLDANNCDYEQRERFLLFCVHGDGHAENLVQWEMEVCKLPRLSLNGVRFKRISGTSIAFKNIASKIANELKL", "experiment": "Binding affinity to recombinant MARK3 (unknown origin) assessed as change in melting temperature at 10 uM by DSF assay", "in_short": "(§1)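 Differential scanning fluorimetry on an in-house panel of 90 recombinant kinases. Stabilization is read as the shift in melting temperature (ΔTm) relative to ligand-free protein. Staurosporine served as the positive control, and binding was also compared against its ΔTm.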"}, "[2]": {"target": "Vascular endothelial growth factor receptor 1 (Homo sapiens) (UniProt P17948)", "sequence (P17948 whole entry)": "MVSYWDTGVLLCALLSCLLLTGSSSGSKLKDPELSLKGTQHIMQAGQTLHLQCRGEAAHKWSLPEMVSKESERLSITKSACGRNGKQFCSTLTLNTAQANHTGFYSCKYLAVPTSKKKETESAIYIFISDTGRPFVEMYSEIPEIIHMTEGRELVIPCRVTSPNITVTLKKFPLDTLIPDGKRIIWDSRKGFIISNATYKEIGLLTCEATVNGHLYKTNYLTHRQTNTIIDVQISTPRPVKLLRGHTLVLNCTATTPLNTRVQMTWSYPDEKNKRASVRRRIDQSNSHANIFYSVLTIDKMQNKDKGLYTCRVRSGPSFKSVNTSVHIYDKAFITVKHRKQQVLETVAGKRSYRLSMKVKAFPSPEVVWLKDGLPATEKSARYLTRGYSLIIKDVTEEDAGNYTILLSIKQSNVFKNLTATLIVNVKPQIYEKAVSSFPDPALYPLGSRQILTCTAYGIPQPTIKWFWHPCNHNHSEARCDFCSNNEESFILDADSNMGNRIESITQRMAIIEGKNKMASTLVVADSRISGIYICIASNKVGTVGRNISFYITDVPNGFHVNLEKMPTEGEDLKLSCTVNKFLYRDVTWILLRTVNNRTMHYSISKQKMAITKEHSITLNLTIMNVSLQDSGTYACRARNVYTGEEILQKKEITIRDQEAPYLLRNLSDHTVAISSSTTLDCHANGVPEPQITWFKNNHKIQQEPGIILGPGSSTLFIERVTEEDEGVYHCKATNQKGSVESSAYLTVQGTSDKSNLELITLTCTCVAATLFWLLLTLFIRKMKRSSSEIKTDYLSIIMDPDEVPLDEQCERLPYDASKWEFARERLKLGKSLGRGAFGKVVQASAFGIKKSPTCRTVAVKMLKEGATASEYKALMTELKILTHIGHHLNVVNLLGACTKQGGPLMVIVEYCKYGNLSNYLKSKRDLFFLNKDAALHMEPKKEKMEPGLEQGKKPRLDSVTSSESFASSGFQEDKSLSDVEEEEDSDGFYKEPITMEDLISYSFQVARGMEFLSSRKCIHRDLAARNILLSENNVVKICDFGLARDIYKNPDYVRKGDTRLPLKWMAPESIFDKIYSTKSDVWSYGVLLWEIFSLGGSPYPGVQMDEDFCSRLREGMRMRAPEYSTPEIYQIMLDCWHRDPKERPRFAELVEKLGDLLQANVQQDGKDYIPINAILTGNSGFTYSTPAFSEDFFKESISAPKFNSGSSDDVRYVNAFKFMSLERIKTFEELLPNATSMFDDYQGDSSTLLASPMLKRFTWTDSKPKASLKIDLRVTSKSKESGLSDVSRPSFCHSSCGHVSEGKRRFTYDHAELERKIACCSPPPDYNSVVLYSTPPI", "experiment": "Inhibition of recombinant FLT1 (unknown origin) at 10 uM by DSF assay relative to staurosporine", "in_short": "as §1"}, "[3]": {"target": "T1, Serine/threonine-protein kinase 4 (Homo sapiens) (UniProt Q13043)", "T1 sequence (whole entry)": "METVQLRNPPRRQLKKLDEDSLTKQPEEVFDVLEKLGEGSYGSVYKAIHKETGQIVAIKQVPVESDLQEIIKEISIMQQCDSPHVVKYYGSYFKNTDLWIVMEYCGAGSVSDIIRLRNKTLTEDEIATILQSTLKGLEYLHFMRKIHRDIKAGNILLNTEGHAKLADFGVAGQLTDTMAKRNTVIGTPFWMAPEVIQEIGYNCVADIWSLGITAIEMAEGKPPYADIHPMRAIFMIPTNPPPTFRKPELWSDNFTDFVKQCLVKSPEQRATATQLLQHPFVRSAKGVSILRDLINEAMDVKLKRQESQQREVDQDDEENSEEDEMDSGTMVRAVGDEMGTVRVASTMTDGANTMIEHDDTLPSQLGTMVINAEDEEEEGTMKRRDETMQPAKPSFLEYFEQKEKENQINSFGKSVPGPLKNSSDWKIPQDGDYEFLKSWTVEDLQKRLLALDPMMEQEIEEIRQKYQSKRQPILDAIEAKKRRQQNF", "experiment": "Inhibition of recombinant STK4 (unknown origin) at 10 uM by DSF assay relative to staurosporine", "in_short": "as §1"}, "[4]": {"target": "T2, Bone morphogenetic protein receptor type-2 (Homo sapiens) (UniProt Q13873)", "T2 sequence (whole entry)": "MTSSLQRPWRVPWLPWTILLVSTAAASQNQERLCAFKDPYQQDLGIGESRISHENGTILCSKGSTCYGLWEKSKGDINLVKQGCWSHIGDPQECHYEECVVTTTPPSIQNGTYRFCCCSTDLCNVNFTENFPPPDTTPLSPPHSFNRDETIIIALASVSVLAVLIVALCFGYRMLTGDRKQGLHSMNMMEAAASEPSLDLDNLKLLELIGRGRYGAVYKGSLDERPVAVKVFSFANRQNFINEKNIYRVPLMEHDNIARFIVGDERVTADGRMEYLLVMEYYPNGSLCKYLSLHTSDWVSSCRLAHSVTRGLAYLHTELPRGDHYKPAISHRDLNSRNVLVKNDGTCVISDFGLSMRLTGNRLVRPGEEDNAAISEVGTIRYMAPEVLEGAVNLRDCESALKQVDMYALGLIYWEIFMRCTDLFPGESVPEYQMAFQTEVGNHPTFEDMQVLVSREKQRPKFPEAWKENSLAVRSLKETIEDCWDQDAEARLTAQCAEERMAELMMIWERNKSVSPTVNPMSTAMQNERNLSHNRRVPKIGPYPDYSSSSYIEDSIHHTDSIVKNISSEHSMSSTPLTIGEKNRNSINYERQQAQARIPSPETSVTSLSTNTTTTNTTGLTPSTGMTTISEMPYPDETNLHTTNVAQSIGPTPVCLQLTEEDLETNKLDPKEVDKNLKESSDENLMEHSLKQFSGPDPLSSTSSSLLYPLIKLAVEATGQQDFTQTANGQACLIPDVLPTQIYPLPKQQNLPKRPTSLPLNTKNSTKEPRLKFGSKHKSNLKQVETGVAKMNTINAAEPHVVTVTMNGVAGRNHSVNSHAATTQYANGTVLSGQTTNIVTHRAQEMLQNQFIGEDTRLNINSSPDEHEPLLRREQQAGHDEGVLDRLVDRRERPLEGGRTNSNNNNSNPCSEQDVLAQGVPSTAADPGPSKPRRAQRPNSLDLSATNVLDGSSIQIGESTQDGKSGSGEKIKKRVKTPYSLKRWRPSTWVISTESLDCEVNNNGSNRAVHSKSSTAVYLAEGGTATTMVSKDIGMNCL", "experiment": "Inhibition of recombinant BMPR2 (unknown origin) at 10 uM by DSF assay relative to […]"}, "[5]": {"target": "Glycogen synthase kinase-3 beta (Homo sapiens, UniProt P49841)", "sequence (P49841 whole entry, the tested form may be a part)": "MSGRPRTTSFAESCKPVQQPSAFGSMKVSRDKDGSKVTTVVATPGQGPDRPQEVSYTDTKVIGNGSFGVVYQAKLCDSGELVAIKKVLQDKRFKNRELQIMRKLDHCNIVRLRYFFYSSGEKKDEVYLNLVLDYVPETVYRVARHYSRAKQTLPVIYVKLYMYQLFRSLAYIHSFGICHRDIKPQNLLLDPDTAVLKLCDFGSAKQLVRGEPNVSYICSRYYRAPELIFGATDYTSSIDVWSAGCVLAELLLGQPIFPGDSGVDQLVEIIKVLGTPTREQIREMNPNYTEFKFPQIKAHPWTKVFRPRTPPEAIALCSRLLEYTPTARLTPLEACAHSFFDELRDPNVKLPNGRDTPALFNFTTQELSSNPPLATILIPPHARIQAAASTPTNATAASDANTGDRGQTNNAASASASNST", "experiment": "Inhibition of N-terminal NanoLuc-fused full length lysed GSK3B (unknown origin) transfected in HEK293T cells incubated for 2 hrs in presence of tracer K8 by NanoBRET assay", "type": "cell-based", "in_short": "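GSK3B NanoBRET run in the lysed mode, with cells permeabilized by digitonin to bypass compound cell penetration. EC50 values were derived from tracer displacement.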"}, "[6]": {"target": "Glycogen synthase kinase-3 alpha (Homo sapiens, UniProt P49840)", "sequence (P49840 2-483 limits assumed)": "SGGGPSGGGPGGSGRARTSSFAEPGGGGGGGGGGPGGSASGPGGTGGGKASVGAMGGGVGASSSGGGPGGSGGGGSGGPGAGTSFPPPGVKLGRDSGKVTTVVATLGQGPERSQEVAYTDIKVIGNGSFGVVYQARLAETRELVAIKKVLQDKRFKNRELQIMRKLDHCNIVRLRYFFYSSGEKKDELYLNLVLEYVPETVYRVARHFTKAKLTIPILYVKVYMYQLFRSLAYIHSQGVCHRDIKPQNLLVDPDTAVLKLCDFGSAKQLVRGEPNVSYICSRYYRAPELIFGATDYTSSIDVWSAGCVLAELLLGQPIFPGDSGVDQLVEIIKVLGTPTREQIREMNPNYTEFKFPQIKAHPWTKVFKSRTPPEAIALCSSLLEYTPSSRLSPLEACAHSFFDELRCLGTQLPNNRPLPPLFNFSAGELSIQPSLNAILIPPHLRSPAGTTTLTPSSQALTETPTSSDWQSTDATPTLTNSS", "experiment": "Inhibition of GSK3A (unknown origin) assessed as residual activity at 1 uM by Kinomescan assay relative to staurosporine"}, "[7]": {"target": "T3, Mitogen-activated protein kinase 15 (Homo sapiens) (UniProt Q8TD08)", "T3 sequence (whole entry)": "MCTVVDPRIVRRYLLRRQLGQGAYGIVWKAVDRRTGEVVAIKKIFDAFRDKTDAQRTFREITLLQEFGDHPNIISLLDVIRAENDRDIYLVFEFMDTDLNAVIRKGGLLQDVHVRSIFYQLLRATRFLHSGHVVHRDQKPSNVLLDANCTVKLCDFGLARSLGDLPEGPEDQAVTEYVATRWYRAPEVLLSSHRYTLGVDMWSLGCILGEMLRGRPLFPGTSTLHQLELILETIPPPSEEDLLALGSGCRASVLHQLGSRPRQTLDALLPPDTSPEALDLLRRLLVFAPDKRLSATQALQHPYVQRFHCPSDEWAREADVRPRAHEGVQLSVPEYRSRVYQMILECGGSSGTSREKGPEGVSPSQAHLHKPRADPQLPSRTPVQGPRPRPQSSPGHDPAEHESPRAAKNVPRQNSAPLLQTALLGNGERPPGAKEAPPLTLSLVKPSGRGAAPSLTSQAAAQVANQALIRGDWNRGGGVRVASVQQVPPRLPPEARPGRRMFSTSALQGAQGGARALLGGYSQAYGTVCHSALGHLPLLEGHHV", "experiment": "Inhibition of recombinant MAPK15 (unknown origin) at 10 uM by DSF assay relative to staurosporine", "in_short": "as §1"}, "[8]": {"target": "BMP-2-inducible protein kinase (Homo sapiens) (UniProt Q9NSY1)", "sequence (Q9NSY1 whole entry, looked up)": "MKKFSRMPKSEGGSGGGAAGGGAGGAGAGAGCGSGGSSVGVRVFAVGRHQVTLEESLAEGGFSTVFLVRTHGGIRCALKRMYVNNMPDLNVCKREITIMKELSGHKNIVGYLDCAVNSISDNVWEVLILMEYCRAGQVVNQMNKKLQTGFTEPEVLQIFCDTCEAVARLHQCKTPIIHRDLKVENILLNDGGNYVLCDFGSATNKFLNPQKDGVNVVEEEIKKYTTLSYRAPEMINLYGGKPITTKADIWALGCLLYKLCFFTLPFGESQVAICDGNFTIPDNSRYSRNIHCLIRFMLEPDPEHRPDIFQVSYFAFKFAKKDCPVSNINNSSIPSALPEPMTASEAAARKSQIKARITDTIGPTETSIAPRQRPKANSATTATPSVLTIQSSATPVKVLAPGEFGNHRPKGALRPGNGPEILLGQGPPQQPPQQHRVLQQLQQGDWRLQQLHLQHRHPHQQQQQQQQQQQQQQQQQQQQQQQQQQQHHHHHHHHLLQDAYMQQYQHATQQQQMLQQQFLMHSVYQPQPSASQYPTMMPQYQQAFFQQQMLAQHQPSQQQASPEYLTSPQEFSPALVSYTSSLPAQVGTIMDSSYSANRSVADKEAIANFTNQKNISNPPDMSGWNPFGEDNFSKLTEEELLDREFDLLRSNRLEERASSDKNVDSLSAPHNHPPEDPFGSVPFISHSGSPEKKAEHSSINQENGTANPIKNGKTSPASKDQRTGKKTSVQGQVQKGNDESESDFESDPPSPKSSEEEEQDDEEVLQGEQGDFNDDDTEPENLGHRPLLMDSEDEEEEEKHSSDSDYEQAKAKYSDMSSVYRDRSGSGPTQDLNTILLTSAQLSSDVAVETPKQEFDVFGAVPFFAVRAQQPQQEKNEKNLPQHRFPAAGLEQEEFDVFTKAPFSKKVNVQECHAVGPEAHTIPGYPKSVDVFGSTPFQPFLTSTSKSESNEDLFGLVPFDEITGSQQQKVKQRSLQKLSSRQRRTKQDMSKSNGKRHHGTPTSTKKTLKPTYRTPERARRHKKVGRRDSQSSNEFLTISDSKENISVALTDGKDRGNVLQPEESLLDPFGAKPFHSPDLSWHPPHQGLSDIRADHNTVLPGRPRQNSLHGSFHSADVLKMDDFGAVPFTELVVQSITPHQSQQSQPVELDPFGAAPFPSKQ", "experiment": "Binding affinity to recombinant BMP2K (unknown origin) assessed as change in melting temperature at 10 uM by DSF assay", "in_short": "as §1"}, "[9]": {"target": "T4, Bone morphogenetic protein receptor type-2 (Homo sapiens, UniProt Q13873)", "T4 sequence (Q13873 whole entry)": "T2 sequence (whole entry)", "experiment": "Inhibition of BMPR2 (unknown origin) assessed as dissociation constant by ITC assay", "in_short": "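Binding measured by isothermal titration calorimetry against the recombinant BMPR2 kinase domain. Thermodynamic binding parameters, including the dissociation constant, were derived from the titration data.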"}, "[10]": {"target": "Cyclin-dependent kinase 2 (Homo sapiens) (UniProt P24941)", "experiment": "Inhibition of recombinant CDK2 (unknown origin) at 10 uM by DSF assay relative to staurosporine", "in_short": "as §1"}, "[11]": {"target": "T2, Bone morphogenetic protein receptor type-2 (Homo sapiens)", "experiment": "Inhibition of BMPR2 (unknown origin) assessed as residual activity at 1 uM by Kinomescan assay relative to staurosporine"}}, "note": "“And” between values parts separate entries of the source, which are not always exact repeats. Equal entries are not always repeated.", "data": [{"smiles": "O=C1NCCc2ccc(cc2)Nc2nccc(n2)Nc2cc1[nH]n2", "values": [{"measurement": "ΔTm", "setting": "[1]", "value": 3.9, "unit": "°C"}, {"measurement": "inhibition", "setting": "[2]", "value": 36, "unit": "%"}, {"measurement": "inhibition", "setting": "[3]", "value": 22, "unit": "%"}, {"measurement": "inhibition", "setting": "[4]", "value": 103, "unit": "%"}, {"measurement": "IC50", "setting": "[5]", "value": 2300, "unit": "nM"}, {"measurement": "Activity", "setting": "[6]", "value": 16, "unit": "%"}, {"measurement": "inhibition", "setting": "[7]", "value": 26, "unit": "%"}, {"measurement": "ΔTm", "setting": "[8]", "value": "5.8 °C and 5.3 °C"}, {"measurement": "Kd", "setting": "[9]", "value": 83.5, "unit": "nM"}, {"measurement": "inhibition", "setting": "[10]", "value": 25, "unit": "%"}, {"measurement": "Activity", "setting": "[11]", "value": 8.3, "unit": "%"}]}]}
